Tests used:
[1] = Half life in Sprague-Dawley rat at 3 mg/kg, po measured for 24 hrs by LC-MS/MS analysis; format: ADME, organism-based; details: in vivo
Procedure, shortened: (§1)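 Sprague-Dawley rats dosed orally at 1 or 3 mg/kg, three animals per group. Blood sampled at 0.25, 0.5, 1, 2, 4, 8 and 24 h post-dose. Plasma separated by centrifugation, extracted and quantified by LC-MS/MS. PK parameters (Cmax, AUClast, Tmax, t1/2) derived by non-compartmental software.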

[2] = test system: SU-DHL10; assay: Induction of apoptosis in human SU-DHL-10 cells assessed as viable cells at 20 uM measured after 24 hrs by AnnexinV-FITC/PI staining based flowcytometry method (reference value: 90%); format: functional; details: read-out: Activity
Procedure, shortened: (§2)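 Cells exposed to 20 μM compound for 24 h, washed with cold PBS, and stained with Annexin V-FITC and propidium iodide for 15 min at room temperature. Viable, early apoptotic, late apoptotic and necrotic populations quantified by flow cytometry.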

[3] = test system: MOLT-4; assay: Antiproliferative activity against human MOLT-4 cells assessed as reduction in cell viability at 20 uM by CellTiter-Glo luminescent cell viability assay relative to idelalisib; format: functional
Procedure, shortened: (§3)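 Cells were seeded at 5x10^4 per well and exposed to the compound at a single concentration: 10 μM for SUDHL-5 and 20 μM for MOLT-4. CellTiter-Glo reagent was added 1:1, mixed for 2 min to lyse the cells, and held 10 min at room temperature before reading luminescence. Readings were background-subtracted and normalized to control wells.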

[4] = test system: SU-DHL-5; assay: Antiproliferative activity against human SU-DHL-5 cells assessed as reduction in cell viability at 10 uM by CellTiter-Glo luminescent cell viability assay relative to idelalisib; format: functional; procedure, shortened: as §3
[5] = organism: Homo sapiens; assay: Selectivity ratio of IC50 for recombinant human full length His-tagged p110gamma expressed in baculovirus expression system to IC50 for recombinant human full length His-tagged p110delta/p85alpha expressed in baculovirus expression system
[6] = test system: SU-DHL10; assay: Induction of apoptosis in human SU-DHL-10 cells assessed as early apoptotic cells at 20 uM measured after 24 hrs by AnnexinV-FITC/PI staining based flowcytometry method (reference value: 6.32%); format: functional; procedure, shortened: as §2
[7] = test system: MOLT-4; assay: Antitumour activity against human MOLT-4 cells xenografted in Balb/c nude mouse assessed as inhibition of tumour growth at 10 mg/kg, po administered via gavage qd for 57 days; format: functional; details: MOLT-4, po, 1368 h, time 57 day, read-out: TGI
Procedure, shortened: (§4)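 MOLT-4 cells (2×10^6 in 0.1 mL D-PBS) implanted subcutaneously on the back of BALB/c-nude mice. Once tumours grew, mice were dosed daily by oral gavage at 10 mg/kg for 57 consecutive days. Tumours measured by caliper, with volume = ½ × […]. Body weight was tracked over the same period.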

[8] = Toxicity in Balb/c nude mouse xenografted with human MOLT-4 cells assessed as changes in body weight at 10 mg/kg, po administered via gavage qd for 57 days; format: organism-based; details: in vivo, 1368 h, dose 10 mg/kg/day, time 57 day; procedure, shortened: as §4
[9] = test system: SU-DHL10; assay: Induction of apoptosis in human SU-DHL-10 cells assessed as necrotic cells at 20 uM measured after 24 hrs by AnnexinV-FITC/PI staining based flowcytometry method (reference value: 0.2%); format: functional; procedure, shortened: as §2
[10] = test system: MOLT-4; assay: Induction of apoptosis in human MOLT-4 cells assessed as necrotic cells at 20 uM measured after 24 hrs by AnnexinV-FITC/PI staining based flowcytometry method (reference value: 0.51%); format: functional; procedure, shortened: as §2
[11] = molecular target: Phosphatidylinositol 4,5-bisphosphate 3-kinase catalytic subunit beta isoform (Homo sapiens, UniProt P42338); assay: Inhibition of recombinant human full length His-tagged p110beta expressed in baculovirus expression system measured after 60 mins in presence of ATP by ATP-competitive binding assay
Procedure, shortened: (§5)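 SelectScreen ATP-competitive assay using 10-point titration with 1 μM top final compound concentration. Kinase, substrate and ATP mixed in 30 mM HEPES buffer and reacted 60 min. IC50 taken as the mean of three independent experiments.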

[12] = Half life in Sprague-Dawley rat at 1 mg/kg, po measured for 24 hrs by LC-MS/MS analysis; format: ADME, organism-based; details: in vivo; procedure, shortened: as §1
[13] = molecular target: PI3-kinase p110-delta/p85-alpha (Homo sapiens, UniProt O00329); assay: Inhibition of recombinant human full length His-tagged p110delta/p85alpha expressed in baculovirus expression system measured after 60 mins in presence of ATP by ATP-competitive binding assay; procedure, shortened: as §5
[14] = AUC (last) in Sprague-Dawley rat at 1 mg/kg, po measured for 24 hrs by LC-MS/MS analysis; format: ADME, organism-based; set-up: route oral, dose 1 mg/kg, time 24 hrs; details: in vivo; procedure, shortened: as §1
[15] = molecular target: Phosphatidylinositol 4,5-bisphosphate 3-kinase catalytic subunit gamma isoform (Homo sapiens, UniProt P48736); assay: Inhibition of recombinant human full length His-tagged p110gamma expressed in baculovirus expression system measured after 60 mins in presence of ATP by ATP-competitive binding assay; procedure, shortened: as §5
[16] = Cmax in Sprague-Dawley rat at 1 mg/kg, po measured for 24 hrs by LC-MS/MS analysis; format: ADME, organism-based; set-up: route oral, dose 1 mg/kg, time 24 hrs; details: in vivo; procedure, shortened: as §1
[17] = Tmax in Sprague-Dawley rat at 1 mg/kg, po measured for 24 hrs by LC-MS/MS analysis; format: ADME, organism-based; details: in vivo; procedure, shortened: as §1
[18] = molecular target: PI3-kinase p110-alpha/p85-alpha (Homo sapiens, UniProt P42336); assay: Inhibition of recombinant human full length N-terminal His-tagged p110alpha/p85alpha expressed in baculovirus expression system measured after 60 mins in presence of ATP by ATP-competitive binding assay; procedure, shortened: as §5
Chain of PI3-kinase p110-alpha/p85-alpha (P27986 whole entry): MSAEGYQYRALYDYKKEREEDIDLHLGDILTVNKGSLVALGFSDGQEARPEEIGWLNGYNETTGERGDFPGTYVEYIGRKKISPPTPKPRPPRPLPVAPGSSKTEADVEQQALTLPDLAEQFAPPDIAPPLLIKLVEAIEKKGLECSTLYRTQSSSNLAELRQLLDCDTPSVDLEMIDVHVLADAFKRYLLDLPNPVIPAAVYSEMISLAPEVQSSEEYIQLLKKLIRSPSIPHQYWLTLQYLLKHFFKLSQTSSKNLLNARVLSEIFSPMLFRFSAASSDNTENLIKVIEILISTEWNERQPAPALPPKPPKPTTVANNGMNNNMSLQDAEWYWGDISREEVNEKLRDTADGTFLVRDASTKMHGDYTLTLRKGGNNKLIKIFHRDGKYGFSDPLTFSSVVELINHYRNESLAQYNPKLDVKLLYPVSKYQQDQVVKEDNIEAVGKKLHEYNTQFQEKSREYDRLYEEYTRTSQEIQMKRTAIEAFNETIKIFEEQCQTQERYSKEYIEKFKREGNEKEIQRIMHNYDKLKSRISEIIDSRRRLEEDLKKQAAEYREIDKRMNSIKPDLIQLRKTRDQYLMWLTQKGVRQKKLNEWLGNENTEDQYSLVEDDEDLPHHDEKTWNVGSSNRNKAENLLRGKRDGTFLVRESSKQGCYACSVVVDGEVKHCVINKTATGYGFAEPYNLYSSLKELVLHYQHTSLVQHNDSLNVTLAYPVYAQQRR
Chain of PI3-kinase p110-alpha/p85-alpha (P42336 whole entry): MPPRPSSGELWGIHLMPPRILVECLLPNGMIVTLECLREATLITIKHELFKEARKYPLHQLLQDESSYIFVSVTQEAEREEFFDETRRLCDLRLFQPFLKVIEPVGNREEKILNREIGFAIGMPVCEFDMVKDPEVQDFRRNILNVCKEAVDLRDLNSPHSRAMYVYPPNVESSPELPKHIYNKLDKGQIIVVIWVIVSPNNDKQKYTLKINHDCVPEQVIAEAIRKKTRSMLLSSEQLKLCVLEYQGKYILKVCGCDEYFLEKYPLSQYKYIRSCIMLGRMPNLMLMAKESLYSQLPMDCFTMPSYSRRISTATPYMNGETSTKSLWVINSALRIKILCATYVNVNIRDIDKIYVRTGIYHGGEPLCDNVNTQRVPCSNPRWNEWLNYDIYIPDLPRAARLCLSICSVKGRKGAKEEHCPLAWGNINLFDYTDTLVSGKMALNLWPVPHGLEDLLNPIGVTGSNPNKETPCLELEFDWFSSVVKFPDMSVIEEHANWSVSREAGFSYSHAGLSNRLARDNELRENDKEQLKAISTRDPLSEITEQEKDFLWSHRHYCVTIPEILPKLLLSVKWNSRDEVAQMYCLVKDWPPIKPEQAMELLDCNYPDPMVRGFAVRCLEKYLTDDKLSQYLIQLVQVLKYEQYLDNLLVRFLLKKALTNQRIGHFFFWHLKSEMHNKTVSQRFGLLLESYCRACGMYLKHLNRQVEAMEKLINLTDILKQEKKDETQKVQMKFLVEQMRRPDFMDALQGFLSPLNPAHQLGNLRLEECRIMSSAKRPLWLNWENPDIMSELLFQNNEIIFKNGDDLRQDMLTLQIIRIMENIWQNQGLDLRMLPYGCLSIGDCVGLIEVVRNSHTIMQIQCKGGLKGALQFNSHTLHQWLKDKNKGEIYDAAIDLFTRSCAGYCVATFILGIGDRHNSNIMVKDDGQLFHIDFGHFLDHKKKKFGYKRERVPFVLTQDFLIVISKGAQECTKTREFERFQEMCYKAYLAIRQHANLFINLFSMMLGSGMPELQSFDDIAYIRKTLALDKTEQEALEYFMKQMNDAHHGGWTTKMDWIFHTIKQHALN

Chain of Phosphatidylinositol 4,5-bisphosphate 3-kinase catalytic subunit beta isoform (P42338 whole entry, canonical isoform): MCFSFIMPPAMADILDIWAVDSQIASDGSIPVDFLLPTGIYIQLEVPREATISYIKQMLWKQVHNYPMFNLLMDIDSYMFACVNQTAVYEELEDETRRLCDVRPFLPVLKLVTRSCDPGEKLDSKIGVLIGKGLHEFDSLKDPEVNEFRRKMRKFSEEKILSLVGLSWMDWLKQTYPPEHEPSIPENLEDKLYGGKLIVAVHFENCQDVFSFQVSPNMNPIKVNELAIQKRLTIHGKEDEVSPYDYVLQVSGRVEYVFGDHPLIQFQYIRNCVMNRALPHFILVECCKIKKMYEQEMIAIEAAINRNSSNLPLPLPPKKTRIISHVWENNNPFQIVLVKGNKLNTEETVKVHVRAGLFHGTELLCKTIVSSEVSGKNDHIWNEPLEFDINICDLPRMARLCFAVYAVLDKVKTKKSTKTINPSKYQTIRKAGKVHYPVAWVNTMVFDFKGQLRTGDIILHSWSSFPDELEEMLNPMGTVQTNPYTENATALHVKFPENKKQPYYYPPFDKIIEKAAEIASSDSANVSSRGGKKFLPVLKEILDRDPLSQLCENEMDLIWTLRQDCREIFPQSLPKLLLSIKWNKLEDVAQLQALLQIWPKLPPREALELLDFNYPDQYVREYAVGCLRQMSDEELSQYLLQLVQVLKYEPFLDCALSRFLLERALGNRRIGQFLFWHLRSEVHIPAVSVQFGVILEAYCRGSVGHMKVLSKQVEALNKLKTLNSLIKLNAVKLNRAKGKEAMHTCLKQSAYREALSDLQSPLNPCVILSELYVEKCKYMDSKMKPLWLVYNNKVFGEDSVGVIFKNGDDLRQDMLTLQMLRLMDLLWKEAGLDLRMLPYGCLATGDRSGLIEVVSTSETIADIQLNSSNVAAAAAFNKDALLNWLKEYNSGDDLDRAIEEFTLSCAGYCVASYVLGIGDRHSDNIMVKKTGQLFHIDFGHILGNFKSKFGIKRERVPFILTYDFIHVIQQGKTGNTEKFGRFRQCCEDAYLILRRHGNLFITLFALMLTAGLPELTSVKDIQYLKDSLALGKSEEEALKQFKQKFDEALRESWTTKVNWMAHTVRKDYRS
Chain of Phosphatidylinositol 4,5-bisphosphate 3-kinase catalytic subunit gamma isoform (P48736 whole entry, canonical isoform): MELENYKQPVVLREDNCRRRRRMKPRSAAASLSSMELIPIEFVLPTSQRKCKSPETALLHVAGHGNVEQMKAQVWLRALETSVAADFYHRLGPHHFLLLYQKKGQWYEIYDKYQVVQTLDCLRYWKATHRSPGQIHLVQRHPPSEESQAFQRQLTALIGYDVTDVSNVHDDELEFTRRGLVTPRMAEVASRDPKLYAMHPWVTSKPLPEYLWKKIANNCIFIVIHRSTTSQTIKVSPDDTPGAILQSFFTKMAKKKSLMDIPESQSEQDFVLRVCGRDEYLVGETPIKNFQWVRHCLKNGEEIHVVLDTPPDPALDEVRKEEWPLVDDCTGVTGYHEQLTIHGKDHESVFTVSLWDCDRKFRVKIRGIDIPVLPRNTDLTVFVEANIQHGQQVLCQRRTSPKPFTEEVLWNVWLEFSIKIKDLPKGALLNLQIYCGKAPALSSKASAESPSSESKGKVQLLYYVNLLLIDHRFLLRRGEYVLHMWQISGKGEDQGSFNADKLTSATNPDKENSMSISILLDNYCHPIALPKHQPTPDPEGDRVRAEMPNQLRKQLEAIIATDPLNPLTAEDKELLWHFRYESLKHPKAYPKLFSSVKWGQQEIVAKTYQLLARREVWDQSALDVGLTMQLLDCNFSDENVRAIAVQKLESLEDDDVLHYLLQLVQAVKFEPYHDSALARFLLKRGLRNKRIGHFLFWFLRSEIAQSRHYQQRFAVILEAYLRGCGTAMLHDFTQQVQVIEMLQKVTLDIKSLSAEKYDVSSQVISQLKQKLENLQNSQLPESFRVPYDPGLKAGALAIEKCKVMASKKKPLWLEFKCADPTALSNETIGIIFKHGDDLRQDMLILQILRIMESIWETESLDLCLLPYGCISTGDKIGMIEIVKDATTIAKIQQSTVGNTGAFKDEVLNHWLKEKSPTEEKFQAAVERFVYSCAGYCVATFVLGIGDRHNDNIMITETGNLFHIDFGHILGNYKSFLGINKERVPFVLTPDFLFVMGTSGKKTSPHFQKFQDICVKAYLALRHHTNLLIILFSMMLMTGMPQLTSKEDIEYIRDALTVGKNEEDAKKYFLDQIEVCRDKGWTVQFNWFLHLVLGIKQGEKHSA
Chain of PI3-kinase p110-delta/p85-alpha (P27986 whole entry): as the sequence (P27986 whole entry) above
Chain of PI3-kinase p110-delta/p85-alpha (O00329 whole entry): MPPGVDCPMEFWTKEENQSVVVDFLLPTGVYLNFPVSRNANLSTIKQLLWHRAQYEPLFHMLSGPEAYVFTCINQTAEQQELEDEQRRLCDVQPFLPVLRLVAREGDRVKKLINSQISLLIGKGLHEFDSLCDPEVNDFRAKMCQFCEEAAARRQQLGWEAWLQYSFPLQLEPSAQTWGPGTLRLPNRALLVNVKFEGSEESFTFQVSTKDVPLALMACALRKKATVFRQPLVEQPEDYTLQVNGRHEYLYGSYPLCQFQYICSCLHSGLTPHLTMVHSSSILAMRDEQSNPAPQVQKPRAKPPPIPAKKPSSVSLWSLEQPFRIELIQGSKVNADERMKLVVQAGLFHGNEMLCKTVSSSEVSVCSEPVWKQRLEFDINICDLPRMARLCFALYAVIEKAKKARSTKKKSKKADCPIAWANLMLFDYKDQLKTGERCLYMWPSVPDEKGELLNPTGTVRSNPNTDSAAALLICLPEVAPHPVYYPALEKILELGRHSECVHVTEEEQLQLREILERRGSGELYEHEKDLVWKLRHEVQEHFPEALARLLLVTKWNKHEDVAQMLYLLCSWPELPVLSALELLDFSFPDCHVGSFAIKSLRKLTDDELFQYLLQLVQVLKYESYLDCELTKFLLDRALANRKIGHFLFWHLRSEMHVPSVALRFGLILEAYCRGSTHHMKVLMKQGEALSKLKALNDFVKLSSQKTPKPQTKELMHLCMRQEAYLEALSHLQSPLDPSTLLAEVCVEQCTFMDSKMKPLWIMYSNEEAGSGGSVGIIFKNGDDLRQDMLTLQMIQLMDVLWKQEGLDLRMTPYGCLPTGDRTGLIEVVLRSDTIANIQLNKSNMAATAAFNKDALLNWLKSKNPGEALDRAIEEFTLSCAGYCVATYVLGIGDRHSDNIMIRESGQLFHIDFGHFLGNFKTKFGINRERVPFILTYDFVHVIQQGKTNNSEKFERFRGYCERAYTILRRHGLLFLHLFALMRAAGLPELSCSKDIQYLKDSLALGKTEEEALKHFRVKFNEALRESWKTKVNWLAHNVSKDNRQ

SMILES	half-life [1]	viability at 20 µM [2]	fold change (FC) [3]	fold change (FC) [4]	Ratio IC50 [5]	Activity [6]	inhibition in vivo at 10 mg/kg/day [7]	Activity [8]	Activity [9]	Activity [10]	IC50 [11]	half-life [12]	IC50 [13]	AUC(0-t) at 24 h [14]	IC50 [15]	Cmax [16]	Tmax [17]	IC50 [18]
Cc1cccc2nc([C@@H](Nc3ncnc4nc[nH]c34)C3CC3)n(-c3ccccc3)c(=O)c12	8.3 h	15%	5	5	95.5	34.9%	56.7%	Non-Toxic	4.16%	3.3%								
O=c1c2c(F)cccc2nc([C@@H](Nc2ncnc3nc[nH]c23)C2CC2)n1-c1ccccc1	7.7 h	19.7%				54.3%	55.1%	Non-Toxic	1.77%	2.47%	199 nM	10.2 h	0.39 nM	81 ng·h/mL	19.1 nM	18.3 ng/mL	0.5 h	222 nM
